Results from ChEMBL document CHEMBL4190282, “The Conjugated Double Bond of Coniferyl Aldehyde Is Essential for Heat Shock Factor 1 Mediated Cytotoprotection” (J Nat Prod, 2017).
Calls of active or inactive are those of the source. No cut-off for these calls is given here.

Assays:
[1] = molecular target: T1, Heat shock factor protein 1 (Mus musculus) (UniProt P38532); assay: Activation of HSF1 in MEF assessed as protection against paclitaxel-induced PARP cleavage at 3 uM pretreated for 1 hr followed by paclitaxel addition measured after 24 hrs by immunoblotting analysis; type: cell-based
T1 sequence (whole entry): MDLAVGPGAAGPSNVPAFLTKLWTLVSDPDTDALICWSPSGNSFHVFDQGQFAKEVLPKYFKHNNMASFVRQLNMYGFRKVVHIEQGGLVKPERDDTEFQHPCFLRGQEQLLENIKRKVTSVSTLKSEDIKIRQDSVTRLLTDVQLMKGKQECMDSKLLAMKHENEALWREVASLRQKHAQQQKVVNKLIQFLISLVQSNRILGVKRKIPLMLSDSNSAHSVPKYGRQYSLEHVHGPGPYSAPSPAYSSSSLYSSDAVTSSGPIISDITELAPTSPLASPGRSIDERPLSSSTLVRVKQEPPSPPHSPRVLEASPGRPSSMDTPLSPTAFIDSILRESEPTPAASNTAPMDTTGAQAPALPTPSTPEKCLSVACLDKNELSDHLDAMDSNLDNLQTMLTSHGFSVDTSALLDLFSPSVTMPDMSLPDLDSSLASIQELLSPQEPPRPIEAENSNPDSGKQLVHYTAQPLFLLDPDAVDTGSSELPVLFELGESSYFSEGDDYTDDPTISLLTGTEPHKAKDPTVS
Outline: (§1)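 HSF1+/+ or HSF1−/− MEFs in DMEM with heat-inactivated 10% FBS, nonessential amino acids, glutamine, HEPES, 37 °C, 5% CO2. 1 h pretreatment at 3 μM, then 0.5 μM paclitaxel or 20 μM cisplatin for 24 h, or 10 Gy 137Cs γ-rays (3.81 Gy/min) for 48 h. Cleaved PARP and caspase-3 immunoblotted; bands normalized to loading control, fold-change vs negative control, ≥3 independent experiments.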

[2] = test system: Mus musculus; assay: Protection against IR-induced bone marrow damage in ICR mouse at 10 mg/kg, ip administered once before and three times after 4.5 Gy irradiation measured after 9 days by hematoxylin and eosin staining based assay; type: functional, organism-based
Outline: (§2)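 Female ICR mice (5–6 weeks) given 4.5 Gy whole-body IR, dosed ip at 10 mg/kg once before and three times after IR; 5 per group, sacrificed day 9. BM cellularity from H&E (hematopoietic cells per 200×200 μm area); peripheral WBC, lymphocytes, neutrophils; Ki67 IHC counted in five fields per femur; relative spleen weight vs control. Means ± SD, Student's t test.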

[3] = molecular target: T1, Heat shock factor protein 1 (Mus musculus); assay: Activation of HSF1 in MEF assessed as protection against cisplatin-induced caspase3 cleavage at 3 uM pretreated for 1 hr followed by cisplatin addition measured after 24 hrs by immunoblotting analysis; type: cell-based; outline: as §1
[4] = test system: Mus musculus; assay: Protection against IR-induced reduction in circulating WBCs in ICR mouse at 10 mg/kg, ip administered once before and three times after 4.5 Gy irradiation measured after 9 days; type: functional, organism-based; outline: as §2
[5] = test system: MEF; assay: Cytoprotective activity against paclitaxel-induced caspase3 cleavage in HSF1 deficient MEF at 3 uM pretreated for 1 hr followed by paclitaxel addition measured after 24 hrs by immunoblotting analysis; type: functional, cell-based; conditions: Mus musculus; outline: as §1
[6] = molecular target: T2, Heat shock factor protein 1 (Homo sapiens) (UniProt Q00613); assay: Activation of HSF1 in human L132 cells assessed as increase in HSP25 mRNA expression at 3 uM after 12 hrs by RT-PCR analysis; type: cell-based
T2 sequence (whole entry): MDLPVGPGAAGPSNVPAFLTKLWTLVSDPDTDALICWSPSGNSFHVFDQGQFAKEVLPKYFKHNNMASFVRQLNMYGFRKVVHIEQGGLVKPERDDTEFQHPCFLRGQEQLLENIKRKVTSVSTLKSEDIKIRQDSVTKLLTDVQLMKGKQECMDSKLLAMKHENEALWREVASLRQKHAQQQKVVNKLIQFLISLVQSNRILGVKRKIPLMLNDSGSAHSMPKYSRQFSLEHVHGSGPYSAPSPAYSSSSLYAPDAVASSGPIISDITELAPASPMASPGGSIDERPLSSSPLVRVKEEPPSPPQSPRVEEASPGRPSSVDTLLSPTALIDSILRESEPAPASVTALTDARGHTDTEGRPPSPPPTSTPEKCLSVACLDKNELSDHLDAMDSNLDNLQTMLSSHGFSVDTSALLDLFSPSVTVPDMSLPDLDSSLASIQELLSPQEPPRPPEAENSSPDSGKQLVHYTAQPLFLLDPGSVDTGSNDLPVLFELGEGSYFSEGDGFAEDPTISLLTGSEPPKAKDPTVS
Outline: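 L132 human lung fibroblasts treated 12 h at 3 μM; hsp27 and hsp70 mRNA measured by RT-PCR under the same conditions as immunoblotting. Celastrol 1 μM positive control.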

[7] = test system: MEF; assay: Cytoprotective activity against IR-induced caspase3 cleavage in HSF1 deficient MEF at 3 uM pretreated for 1 hr followed by 10 Gy irradiation measured after 48 hrs by immunoblotting analysis; type: functional, cell-based; conditions: Mus musculus; outline: as §1
[8] = test system: L132; assay: Cytoprotective activity against IR-induced caspase3 cleavage in human L-132 cells at 3 uM pretreated for 1 hr followed by 10 Gy irradiation measured after 48 hrs by immunoblotting analysis; type: functional, cell-based
Outline: (§3)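 Human embryonic lung L132 cells in RPMI with 10% FBS. 1 h pretreatment at 3 μM, then 0.5 μM paclitaxel or 20 μM cisplatin for 24 h, or 10 Gy 137Cs γ-rays (3.81 Gy/min) for 48 h. Cleaved PARP and caspase-3 immunoblotted (ECL); bands normalized to loading control, fold-change vs negative control, ≥3 independent experiments.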

[9] = test system: Mus musculus; assay: Protection against IR-induced reduction of spleen weight in ICR mouse at 10 mg/kg, ip administered once before and three times after irradiation measured after 9 days; type: functional, organism-based; outline: as §2
[10] = test system: L132; assay: Cytoprotective activity against IR-induced PARP cleavage in human L-132 cells at 3 uM pretreated for 1 hr followed by 10 Gy irradiation measured after 48 hrs by immunoblotting analysis; type: functional, cell-based; outline: as §3
[11] = molecular target: T2, Heat shock factor protein 1 (Homo sapiens); assay: Activation of HSF1 in human NCI-H460 cells expressing pGL4-hsp70 construct assessed as upregulation of hsp70 promoter activity at 10 to 30 uM after 12 hrs by luciferase reporter gene assay; type: cell-based
Outline: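 NCI-H460 cells stably carrying hsp25 or hsp70 promoter–luciferase reporters, seeded, treated after 24 h at 10 or 30 μM and harvested 12 h later. Lysate luciferase normalized to β-galactosidase; mean of three independent experiments, fold-change vs negative control.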

[12] = test system: Mus musculus; assay: Protection against IR-induced reduction of food and water intake in ICR mouse at 5 to 10 mg/kg, ip administered once before and three times after 7 Gy irradiation measured daily for 30 days; type: functional, organism-based
Outline: (§4)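 Female ICR mice (5–6 weeks, 25–30 g) given 7 Gy whole-body IR; dosed ip at 5 or 10 mg/kg once before and three times after IR, DMSO stock diluted in modified PBS. Survival days and radiation sickness signs checked twice daily; 10 mice per group.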

[13] = test system: Mus musculus; assay: Protection against IR-induced reduction in cellular proliferation in ICR mouse at 10 mg/kg, ip administered once before and three times after 4.5 Gy irradiation measured after 9 days by Ki67 staining-based immunohistochemical analysis; type: functional, organism-based; outline: as §2
[14] = test system: Mus musculus; assay: Protection against IR-induced mortality in ICR mouse assessed as increase in mean survival days at 5 to 10 mg/kg, ip administered once before and three times after 7 Gy irradiation measured daily for 30 days; type: functional, organism-based; outline: as §4

Row | Activity [1] | Activity [3] | Activity [6] | Activity [11] | Structure (SMILES) | Activity [2] | Activity [4] | Activity [5] | Activity [7] | Activity [8] | Activity [9] | Activity [10] | Activity [12] | Activity [13] | Activity [14]
1 | Active | Active | Active | Active | COc1cc(/C=C/CO)ccc1O [CONIFERYL ALCOHOL] | Active | Active | inactive | inactive | Active | Active | Active | Active | Active | Active
2 | Active | Active | Active | Active | COc1cc(/C=C/C=O)ccc1O [CONIFERYL ALDEHYDE] | Active | Active | inactive | inactive | Active | Active | Active | Active | Active | Active
